Assay results from ChEMBL document CHEMBL4811252, “Identification of novel 1,3-diaryl-1,2,4-triazole-capped histone deacetylase 6 inhibitors with potential anti-gastric cancer activity” (Eur J Med Chem, 2021).
The source made the active and inactive calls. The rule behind the calls is not given here.

Assays:
[1] = target: Histone deacetylase 3 (Homo sapiens, UniProt O15379); assay: Inhibition of HDAC3 (unknown origin)
[2] = test system: MGC-803; assay: Induction of apoptosis in human MGC803 cells assessed as early apoptotic cells at 8 uM measured after 48 hrs by Annexin-V FITC/PI staining based flow cytometry (reference value: 0.19%); type: functional
[3] = test system: MGC-803; assay: Induction of apoptosis in human MGC803 cells assessed as viable cells at 8 uM measured after 48 hrs by Annexin-V FITC/PI staining based flow cytometry (reference value: 92.33%); type: functional; conditions: read-out: Activity
[4] = target: T1, Protein deacetylase HDAC6 (Homo sapiens) (UniProt Q9UBN7); conditions: Sf9, dose 100.0 nM, time 40.0 min
T1 sequence (whole entry): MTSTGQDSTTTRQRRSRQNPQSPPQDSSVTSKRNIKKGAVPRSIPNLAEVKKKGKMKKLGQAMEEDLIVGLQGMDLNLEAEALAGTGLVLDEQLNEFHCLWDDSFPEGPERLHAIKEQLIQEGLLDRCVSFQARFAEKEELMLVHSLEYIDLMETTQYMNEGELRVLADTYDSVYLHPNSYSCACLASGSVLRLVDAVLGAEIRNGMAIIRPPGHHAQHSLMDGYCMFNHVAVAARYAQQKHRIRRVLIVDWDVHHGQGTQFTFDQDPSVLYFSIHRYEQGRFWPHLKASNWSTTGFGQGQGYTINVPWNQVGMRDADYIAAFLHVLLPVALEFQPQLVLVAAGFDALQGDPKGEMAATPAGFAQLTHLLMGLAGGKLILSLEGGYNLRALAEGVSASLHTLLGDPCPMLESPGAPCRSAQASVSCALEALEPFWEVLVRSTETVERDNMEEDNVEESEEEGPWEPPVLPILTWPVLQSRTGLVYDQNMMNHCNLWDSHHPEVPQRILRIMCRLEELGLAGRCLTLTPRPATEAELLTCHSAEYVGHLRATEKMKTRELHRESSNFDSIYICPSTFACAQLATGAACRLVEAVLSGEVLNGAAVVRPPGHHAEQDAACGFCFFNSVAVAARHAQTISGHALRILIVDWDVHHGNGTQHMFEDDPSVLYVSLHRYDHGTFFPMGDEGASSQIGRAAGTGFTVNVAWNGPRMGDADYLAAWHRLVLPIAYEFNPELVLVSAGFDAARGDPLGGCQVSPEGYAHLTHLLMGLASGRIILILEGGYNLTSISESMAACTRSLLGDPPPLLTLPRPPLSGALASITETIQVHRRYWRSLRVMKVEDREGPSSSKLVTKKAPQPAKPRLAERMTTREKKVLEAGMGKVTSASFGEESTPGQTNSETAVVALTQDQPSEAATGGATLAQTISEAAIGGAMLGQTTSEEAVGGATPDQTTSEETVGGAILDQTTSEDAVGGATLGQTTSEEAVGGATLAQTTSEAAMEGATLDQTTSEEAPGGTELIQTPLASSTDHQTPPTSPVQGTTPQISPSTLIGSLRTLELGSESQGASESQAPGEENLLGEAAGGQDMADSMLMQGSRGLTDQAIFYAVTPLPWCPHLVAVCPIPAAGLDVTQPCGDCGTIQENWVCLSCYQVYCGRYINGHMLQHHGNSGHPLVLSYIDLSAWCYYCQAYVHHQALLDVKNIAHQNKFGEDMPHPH

[5] = test system: MGC-803; assay: Induction of apoptosis in human MGC803 cells assessed as necrotic cells at 4 uM measured after 48 hrs by Annexin-V FITC/PI staining based flow cytometry (reference value: 4.74%); type: functional
[6] = target: Histone deacetylase 2 (Homo sapiens, UniProt Q92769); assay: Inhibition of HDAC2 (unknown origin)
[7] = test system: MGC-803; assay: Antiproliferative activity against human MGC803 cells at 2 to 8 uM after 72 hrs by EdU staining based assay; type: functional, cell-based; conditions: dose 2-8 µM
How it was run: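 MGC803 cells exposed to 0, 2, 4 or 8 µM for 72 h in 24-well plates, then EdU staining per kit instructions. EdU+ cells were imaged by immunofluorescence and quantified. Mean ± SD of three independent experiments; DMSO control.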

[8] = target: T1, Protein deacetylase HDAC6 (Homo sapiens); assay: Binding affinity to HDAC6 in human MGC803 cells assessed as increase in thermal stability at 4 uM after 6 hrs by CETSA; type: cell-based; conditions: MGC-803
How it was run: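 MGC803 grown 24 h in 6-well plates, then exposed to DMSO or 4 µM compound for 6 h. Cells resuspended in ice-cold PBS and split into 6 tubes. Lysed by repeated freeze-thaw, heated 3 min across a 44 to 54 °C gradient. Soluble HDAC6 in the supernatant read by Western blot.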

[9] = test system: MGC-803; assay: Induction of apoptosis in human MGC803 cells assessed as early apoptotic cells at 4 uM measured after 48 hrs by Annexin-V FITC/PI staining based flow cytometry (reference value: 0.19%); type: functional
[10] = test system: MGC-803; assay: Induction of apoptosis in human MGC803 cells assessed as increase in caspase-9 expression after 48 hrs by Western blotting analysis; type: functional, cell-based; conditions: dose 2-8 µM
How it was run: (§1)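 MGC803 cells treated for 48 h, then lysed (0.1% SDS, 150 mM NaCl, 25 mM Tris-HCl, 1% deoxycholate, 1% NP-40, 1% PMSF). Protein quantified by BCA and resolved on 8–10% SDS-PAGE onto PVDF. Blocked in 5% milk, primary antibodies overnight at 4 °C, HRP secondary, ECL. GAPDH, total α-tubulin and H3 as references. Mean ± SD of three experiments.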

[11] = test system: MGC-803; assay: Induction of apoptosis in human MGC803 cells assessed as late apoptotic cells at 8 uM measured after 48 hrs by Annexin-V FITC/PI staining based flow cytometry (reference value: 2.74%); type: functional
[12] = test system: MGC-803; assay: Induction of apoptosis in human MGC803 cells assessed as downregulation of Bcl2 expression after 48 hrs by Western blotting analysis; type: functional, cell-based; conditions: dose 2-8 µM; how it was run: as §1
[13] = target: T1, Protein deacetylase HDAC6 (Homo sapiens); assay: Inhibition of HDAC6 in human MGC803 cells assessed as accumulation of acetylated alpha-tubulin level after 48 hrs by Western blotting analysis; type: cell-based; conditions: MGC-803, dose 2-8 µM; how it was run: as §1
[14] = Acute toxicity in C57BL/6 mouse assessed as lung tissue damage at 2 g/kg, po administered via gavage measured up to 14 days by HE staining based assay; type: organism-based; conditions: in vivo, 2000 mg/kg, 336 h, time <=14 day
How it was run: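 Mice aged 8-10 weeks, 20 females and 20 males, split into two groups: vehicle control (0.5% CMC-Na) or a single oral gavage dose of 2000 mg/kg. Animals were fed and observed normally for 14 days, recording body weight, mortality and behaviour. Heart, liver, spleen, lung and kidney sections were then fixed, embedded and H&E stained.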

[15] = test system: MGC-803; assay: Induction of apoptosis in human MGC803 cells assessed as increase in PARP expression after 48 hrs by Western blotting analysis; type: functional, cell-based; conditions: dose 2-8 µM; how it was run: as §1

Chain of Histone deacetylase 3 (O15379 whole entry): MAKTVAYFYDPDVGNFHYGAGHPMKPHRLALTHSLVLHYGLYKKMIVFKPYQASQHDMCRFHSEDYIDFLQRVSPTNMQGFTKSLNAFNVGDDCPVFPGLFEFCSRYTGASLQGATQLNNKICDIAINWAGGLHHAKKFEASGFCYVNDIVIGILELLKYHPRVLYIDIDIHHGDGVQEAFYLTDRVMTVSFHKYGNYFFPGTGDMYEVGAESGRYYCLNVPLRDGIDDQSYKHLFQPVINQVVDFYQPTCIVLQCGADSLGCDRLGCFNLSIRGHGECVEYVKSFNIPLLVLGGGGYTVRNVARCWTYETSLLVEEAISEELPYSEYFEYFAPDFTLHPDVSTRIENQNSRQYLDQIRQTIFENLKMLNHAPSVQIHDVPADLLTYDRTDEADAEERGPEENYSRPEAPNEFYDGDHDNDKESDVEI
Chain of Histone deacetylase 2 (Q92769 whole entry): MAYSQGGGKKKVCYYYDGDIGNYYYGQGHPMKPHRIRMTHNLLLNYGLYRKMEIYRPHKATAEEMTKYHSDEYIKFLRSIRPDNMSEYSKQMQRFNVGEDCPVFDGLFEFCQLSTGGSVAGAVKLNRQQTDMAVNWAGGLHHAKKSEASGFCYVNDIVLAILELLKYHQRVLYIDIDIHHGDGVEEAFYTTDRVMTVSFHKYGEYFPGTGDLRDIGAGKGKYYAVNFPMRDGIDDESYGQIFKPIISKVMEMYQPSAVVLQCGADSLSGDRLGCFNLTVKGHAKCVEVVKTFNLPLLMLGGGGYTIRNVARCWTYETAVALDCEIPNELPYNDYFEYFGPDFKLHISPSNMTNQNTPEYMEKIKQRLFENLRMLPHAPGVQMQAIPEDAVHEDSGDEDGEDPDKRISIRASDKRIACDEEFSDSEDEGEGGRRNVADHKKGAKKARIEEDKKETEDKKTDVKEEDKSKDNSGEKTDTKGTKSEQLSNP

Q: Which IC50 [1] does the source give for `Cc1ccc(-c2nc(CNc3ccc(C(=O)NO)cc3)n(-c3ccccc3)n2)s1` here?
A: 235 nM

Q: And the Activity [2]?
A: 8.76%

Q: And the viability at 8 µM [3]?
A: 43.6%

Q: What about the inhibition [4] of the same molecule?
A: 79.7%

Q: What about the Activity [5] of the same molecule?
A: 2.21%

Q: And the IC50 [6]?
A: 224 nM

Q: What about the Activity [7] of the same molecule?
A: Active

Q: What about the Activity [8] of the same molecule?
A: Active

Q: And the Activity [9]?
A: 2.95%

Q: What about the Activity [10] of the same molecule?
A: Dose-Dependent Effect

Q: What about the Activity [11] of the same molecule?
A: 45.65%

Q: And the Activity [12]?
A: Dose-Dependent Effect

Q: And the inhibition [13]?
A: Dose-Dependent Effect

Q: What about the Activity [14] of the same molecule?
A: Non-Toxic

Q: What about the Activity [15] of the same molecule?
A: Dose-Dependent Effect
